# ChEMBL document CHEMBL2311406, “Structure-based design of high-affinity macrocyclic peptidomimetics to block the menin-mixed lineage leukemia 1 (MLL1) protein-protein interaction” (J Med Chem, 2013)
# *1 amine or outer side, *2 acyl side, *3 side chain or, on linkers, in order; H or OH if unused. Where a SMILES comes first, the peptide text is derived from it. Bridges are numbered along the chain shown (N, C = ends). [ ]: non-standard residue; d: D form. The star is where a group is joined. 5FAM = O=C1OC2(c3ccc(O)cc3Oc3cc(O)ccc32)c2ccc(C(=O)*)cc21; Ala(indol-2-yl) = N[C@@H](Cc1cc2ccccc2[nH]1)C(=O)O; Phe(3-CF3) = N[C@@H](Cc1cccc(C(F)(F)F)c1)C(=O)O; Phe(3-Ph) = N[C@@H](Cc1cccc(-c2ccccc2)c1)C(=O)O; hhhhLys = O=C([C@H](CCCCCCCCN[*:3])N[*:1])[*:2]; X2 = CC(C)Cc1cccc(C[C@H](N[*:1])C(=O)[*:2])c1; Phe(3,5-F2) = N[C@@H](Cc1cc(F)cc(F)c1)C(=O)O; X1 = CCc1cccc(C[C@H](N[*:1])C(=O)[*:2])c1; Phe(3-Cl) = N[C@@H](Cc1cccc(Cl)c1)C(=O)O; Phe(4-Cl) = N[C@@H](Cc1ccc(Cl)cc1)C(=O)O; NH(CH2)9CO = O=C(CCCCCCCCCN[*:1])[*:2]; Phe(2-Cl) = N[C@@H](Cc1ccccc1Cl)C(=O)O; Phe(3-F) = N[C@@H](Cc1cccc(F)c1)C(=O)O; Phe(3-Me) = Cc1cccc(C[C@H](N)C(=O)O)c1; Phe(4-F) = N[C@@H](Cc1ccc(F)cc1)C(=O)O; Phe(2-F) = N[C@@H](Cc1ccccc1F)C(=O)O; Cha = N[C@@H](CC1CCCCC1)C(=O)O; Ahp(2) = CCCCC[C@H](N)C(=O)O; hLys = NCCCCC[C@H](N)C(=O)O; AEEEA = NCCOCCOCCOCC(=O)O; Ac5c = NC1(C(=O)O)CCCC1; Abu = CC[C@H](N)C(=O)O; Ac4c = NC1(C(=O)O)CCC1; Ac3c = NC1(C(=O)O)CC1; Aib = CC(C)(N)C(=O)O
# Biological target: T1, Menin (Homo sapiens, UniProt O00255)
# T1 sequence (O00255 whole entry): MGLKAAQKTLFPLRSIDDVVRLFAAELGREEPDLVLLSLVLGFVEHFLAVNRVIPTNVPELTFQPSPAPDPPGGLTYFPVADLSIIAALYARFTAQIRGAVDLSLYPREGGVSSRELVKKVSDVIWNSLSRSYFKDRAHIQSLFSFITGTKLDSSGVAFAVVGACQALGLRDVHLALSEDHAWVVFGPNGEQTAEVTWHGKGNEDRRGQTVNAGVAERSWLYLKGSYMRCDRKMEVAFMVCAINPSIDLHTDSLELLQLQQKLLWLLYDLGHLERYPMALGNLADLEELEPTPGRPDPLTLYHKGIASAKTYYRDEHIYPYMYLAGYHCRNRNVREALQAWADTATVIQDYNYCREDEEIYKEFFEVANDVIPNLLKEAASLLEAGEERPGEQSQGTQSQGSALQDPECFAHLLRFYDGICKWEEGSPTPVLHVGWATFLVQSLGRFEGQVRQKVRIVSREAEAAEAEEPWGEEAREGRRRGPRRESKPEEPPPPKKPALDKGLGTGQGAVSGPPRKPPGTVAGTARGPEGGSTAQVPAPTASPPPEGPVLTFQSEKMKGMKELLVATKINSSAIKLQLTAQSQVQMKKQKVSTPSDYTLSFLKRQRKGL
# Experiment: Binding affinity to menin (unknown origin) after 60 mins by fluorescence polarization assay
# Outline: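 Competitive FP with fluorescein-labeled peptide tracers. Compound in DMSO (2% final) was added to a preincubated menin/tracer complex in 100 mM potassium phosphate pH 7.5 with 100 μg/mL bovine γ-globulin and 0.02% sodium azide. Menin/tracer/detergent were 30 nM/3 nM/0.005% Triton X-100 or 3 nM/2 nM/0.02% Tween-20. Ki was derived from the fitted IC50, probe Kd and assay concentrations.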
Compound,IC50 [nM],Ki [nM],Kd [nM]
CC(=O)N[C@@H](CCCNC(=N)N)C(=O)N[C@@H](Cc1c[nH]c2ccccc12)C(=O)N[C@H]1CCCCCCCCCNC(=O)[C@@H]2CCCN2C(=O)[C@H](CCCNC(=N)N)NC(=O)[C@H](C)NC(=O)[C@@H]2CCCN2C(=O)[C@H](Cc2ccccc2)NC1=O,144,42.5,–
CC(=O)N[C@@H](CCCNC(=N)N)C(=O)N[C@@H](Cc1c[nH]c2ccccc12)C(=O)N[C@H]1CCCCNC(=O)[C@@H]2CCCN2C(=O)[C@H](CCCNC(=N)N)NC(=O)[C@H](C)NC(=O)[C@@H]2CCCN2C(=O)[C@H](Cc2ccccc2)NC1=O (Ac-RWKFPARP; lactam 3-C),11000,3320,–
CCCCC[C@H](NC(=O)[C@H](Cc1c[nH]c2ccccc12)NC(=O)[C@H](CCCNC(=N)N)NC(C)=O)C(=O)N[C@@H](Cc1ccccc1)C(=O)N1CCC[C@H]1C(=O)N[C@@H](C)C(=O)N[C@@H](CCCNC(=N)N)C(=O)N1CCC[C@H]1C(=O)NCC (Ac-RW[Ahp(2)]FPARP-NHEt),7390,2170,–
CC(=O)N[C@H]1CCCCCCCCNC(=O)[C@@H]2CCCN2C(=O)[C@H](CCCNC(=N)N)NC(=O)[C@H](C)NC(=O)[C@@H]2CCCN2C(=O)[C@H](Cc2ccccc2)NC1=O (Ac-[hhhhLys]FPARP; lactam 1-C),2160,586,–
N=C(N)NCCC[C@@H]1NC(=O)C2(CCCC2)NC(=O)[C@@H]2CCCN2C(=O)[C@H](Cc2ccccc2)NC(=O)[C@@H](N)CCCCCCCCNC(=O)[C@@H]2CCCN2C1=O (H-[hhhhLys]FP[Ac5c]RP; lactam 1-C),6320,1660,–
N=C(N)NCCC[C@@H]1NC(=O)C2(CCC2)NC(=O)[C@@H]2CCCN2C(=O)[C@H](CC2CCCCC2)NC(=O)[C@@H](N)CCCCCCCCNC(=O)[C@@H]2CCCN2C1=O (H-[hhhhLys][Cha]P[Ac4c]RP; lactam 1-C),3330,862,–
N=C(N)NCCC[C@@H]1NC(=O)C2(CCC2)NC(=O)[C@@H]2CCCN2C(=O)[C@H](Cc2ccccc2Cl)NC(=O)[C@@H](N)CCCCCCCCNC(=O)[C@@H]2CCCN2C1=O (H-[hhhhLys][Phe(2-Cl)]P[Ac4c]RP; lactam 1-C),112,30,–
N=C(N)NCCC[C@@H]1NC(=O)C2(CCC2)NC(=O)[C@@H]2CCCN2C(=O)[C@H](Cc2cccc(C(F)(F)F)c2)NC(=O)[C@@H](N)CCCCCCCCNC(=O)[C@@H]2CCCN2C1=O (H-[hhhhLys][Phe(3-CF3)]P[Ac4c]RP; lactam 1-C),2520,725,–
N=C(N)NCCC[C@@H]1NC(=O)C2(CCC2)NC(=O)[C@@H]2CCCN2C(=O)[C@H](Cc2cccc(Cl)c2)NC(=O)[C@@H](N)CCCCCCCCNC(=O)[C@@H]2CCCN2C1=O (H-[hhhhLys][Phe(3-Cl)]P[Ac4c]RP; lactam 1-C),159,44.6,–
N=C(N)NCCC[C@@H]1NC(=O)C2(CCC2)NC(=O)[C@@H]2CCCN2C(=O)[C@H](Cc2cccc(F)c2)NC(=O)[C@@H](N)CCCCCCCCNC(=O)[C@@H]2CCCN2C1=O (H-[hhhhLys][Phe(3-F)]P[Ac4c]RP; lactam 1-C),25.1,6.8,–
N=C(N)NCCC[C@@H]1NC(=O)C2(CCC2)NC(=O)[C@@H]2CCCN2C(=O)[C@H](Cc2cccc(-c3ccccc3)c2)NC(=O)[C@@H](N)CCCCCCCCNC(=O)[C@@H]2CCCN2C1=O (H-[hhhhLys][Phe(3-Ph)]P[Ac4c]RP; lactam 1-C),39400,14000,–
N=C(N)NCCC[C@@H]1NC(=O)C2(CCC2)NC(=O)[C@@H]2CCCN2C(=O)[C@H](Cc2ccc(F)cc2)NC(=O)[C@@H](N)CCCCCCCCNC(=O)[C@@H]2CCCN2C1=O (H-[hhhhLys][Phe(4-F)]P[Ac4c]RP; lactam 1-C),422,123,–
C[C@@H]1NC(=O)[C@@H]2CCCN2C(=O)[C@H](Cc2ccccc2)NC(=O)CCCCCCCCCNC(=O)[C@@H]2CCCN2C(=O)[C@H](CCCNC(=N)N)NC1=O (cyclo(ARP[NH(CH2)9CO]FP)),6450,1840,–
Ac-RFPARP-NH2,9570,2850,–
Ac-RWRFPAR-NH2,85300,25500,–
Ac-RWRFPARP-NH2,232,71.1,–
Ac-RWRFPARPGTGRR-NH2,11.4,2.9,–

# The remaining lines, values ahead:
IC50 [nM],Ki [nM],Kd [nM],Compound
63.3,17.5,–,CC(=O)N[C@@H](CCCNC(=N)N)C(=O)N[C@@H](Cc1c[nH]c2ccccc12)C(=O)N[C@H]1CCCCCCNC(=O)[C@@H]2CCCN2C(=O)[C@H](CCCNC(=N)N)NC(=O)[C@H](C)NC(=O)[C@@H]2CCCN2C(=O)[C@H](Cc2ccccc2)NC1=O
514,136,–,CC(=O)N[C@@H](CCCNC(=N)N)C(=O)N[C@@H](Cc1c[nH]c2ccccc12)C(=O)N[C@H]1CCCCCNC(=O)[C@@H]2CCCN2C(=O)[C@H](CCCNC(=N)N)NC(=O)[C@H](C)NC(=O)[C@@H]2CCCN2C(=O)[C@H](Cc2ccccc2)NC1=O (Ac-RW[hLys]FPARP; lactam 3-C)
25,6.9,–,CC(=O)N[C@@H](CCCNC(=N)N)C(=O)N[C@@H](Cc1c[nH]c2ccccc12)C(=O)N[C@H]1CCCCCCCCNC(=O)[C@@H]2CCCN2C(=O)[C@H](CCCNC(=N)N)NC(=O)[C@H](C)NC(=O)[C@@H]2CCCN2C(=O)[C@H](Cc2ccccc2)NC1=O (Ac-RW[hhhhLys]FPARP; lactam 3-C)
665,197,–,C[C@@H]1NC(=O)[C@@H]2CCCN2C(=O)[C@H](Cc2ccccc2)NC(=O)[C@@H](N)CCCCCCCCNC(=O)[C@@H]2CCCN2C(=O)[C@H](CCCNC(=N)N)NC1=O (H-[hhhhLys]FPARP; lactam 1-C)
10700,3180,–,CC[C@@H]1NC(=O)[C@@H]2CCCN2C(=O)[C@H](Cc2ccccc2)NC(=O)[C@@H](N)CCCCCCCCNC(=O)[C@@H]2CCCN2C(=O)[C@H](CCCNC(=N)N)NC1=O (H-[hhhhLys]FP[Abu]RP; lactam 1-C)
194,55.5,–,N=C(N)NCCC[C@@H]1NC(=O)C2(CC2)NC(=O)[C@@H]2CCCN2C(=O)[C@H](Cc2ccccc2)NC(=O)[C@@H](N)CCCCCCCCNC(=O)[C@@H]2CCCN2C1=O (H-[hhhhLys]FP[Ac3c]RP; lactam 1-C)
226,67,–,CC1(C)NC(=O)[C@@H]2CCCN2C(=O)[C@H](Cc2ccccc2)NC(=O)[C@@H](N)CCCCCCCCNC(=O)[C@@H]2CCCN2C(=O)[C@H](CCCNC(=N)N)NC1=O (H-[hhhhLys]FP[Aib]RP; lactam 1-C)
102,27.5,–,N=C(N)NCCC[C@@H]1NC(=O)C2(CCC2)NC(=O)[C@@H]2CCCN2C(=O)[C@H](Cc2ccccc2F)NC(=O)[C@@H](N)CCCCCCCCNC(=O)[C@@H]2CCCN2C1=O (H-[hhhhLys][Phe(2-F)]P[Ac4c]RP; lactam 1-C)
1150,332,–,Cc1cccc(C[C@@H]2NC(=O)[C@@H](N)CCCCCCCCNC(=O)[C@@H]3CCCN3C(=O)[C@H](CCCNC(=N)N)NC(=O)C3(CCC3)NC(=O)[C@@H]3CCCN3C2=O)c1 (H-[hhhhLys][Phe(3-Me)]P[Ac4c]RP; lactam 1-C)
2010,549,–,N=C(N)NCCC[C@@H]1NC(=O)C2(CCC2)NC(=O)[C@@H]2CCCN2C(=O)[C@H](Cc2ccc(Cl)cc2)NC(=O)[C@@H](N)CCCCCCCCNC(=O)[C@@H]2CCCN2C1=O (H-[hhhhLys][Phe(4-Cl)]P[Ac4c]RP; lactam 1-C)
4610,1330,–,CCc1cccc(C[C@@H]2NC(=O)[C@@H](N)CCCCCCCCNC(=O)[C@@H]3CCCN3C(=O)[C@H](CCCNC(=N)N)NC(=O)C3(CCC3)NC(=O)[C@@H]3CCCN3C2=O)c1 (H-[hhhhLys][X1]P[Ac4c]RP; lactam 1-C)
36000,11600,–,CC(C)Cc1cccc(C[C@@H]2NC(=O)[C@@H](N)CCCCCCCCNC(=O)[C@@H]3CCCN3C(=O)[C@H](CCCNC(=N)N)NC(=O)C3(CCC3)NC(=O)[C@@H]3CCCN3C2=O)c1 (H-[hhhhLys][X2]P[Ac4c]RP; lactam 1-C)
–,–,1.4,"N=C(N)NCCC[C@H](NC(=O)COCCOCCOCCNC(=O)c1ccc2c(c1)C(=O)OC21c2ccc(O)cc2Oc2cc(O)ccc21)C(=O)N[C@@H](Cc1cc2ccccc2[nH]1)C(=O)N[C@H]1CCCCCCCCNC(=O)[C@@H]2CCCN2C(=O)[C@H](CCCNC(=N)N)NC(=O)C2(CCC2)NC(=O)[C@@H]2CCCN2C(=O)[C@H](Cc2cc(F)cc(F)c2)NC1=O ({5FAM-AEEEA}-R[Ala(indol-2-yl)][hhhhLys][Phe(3,5-F2)]P[Ac4c]RP; lactam 3-C)"
1060,311,–,Ac-WRFPARP-NH2
